Assay results as given in ChEMBL document CHEMBL4414566, “Cytotoxicity and Anti-inflammatory Properties of Apigenin-Derived Isolaxifolin” (J Nat Prod, 2019).
Activity calls are given as the source filed them. No cut-off for these calls is given here.

Legend:
[1] = system: RAW264.7; experiment: Antiinflammatory activity in mouse RAW264.7 cells assessed as inhibition LPS-induced NO production at 254.8 uM measured after 24 hrs by griess reagent based assay; format: functional, cell-based
Summary of the method: (§1)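 Murine RAW 264.7 macrophages, 1 × 10^5/well, 4 h settling, then LPS (1.0 μg/mL) for 24 h. Medium was swapped for test solutions (0.8–3.1 μM or 2.3–9.2 μM), or DXM 254.8 μM as positive control, for another 24 h. Secreted NO was measured by Griess assay; TNF-α and IL-6 by ELISA. Run in triplicate, mean ± SD.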

[2] = system: RAW264.7; experiment: Antiinflammatory activity against LPS-activated mouse RAW264.7 cells assessed as reduction in IL6 mRNA expression preincubated with LPS for 24 hrs followed by compound addition and measured after 24 hrs by qRT-PCR analysis; format: functional, cell-based
Summary of the method: (§2)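 RAW 264.7 cells (DMEM, 10% FBS, 37 °C, 5% CO2) seeded at 1 × 10^5/well and held 4 h. LPS 1.0 μg/mL was added for 24 h, then medium was replaced with test agent (0.8, 1.6, 3.1 μM or 2.3, 4.6, 9.2 μM) for 24 h. TNF-α and IL-6 transcripts were quantified by real-time qPCR against GAPDH. Triplicates, mean ± SD.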

[3] = system: HepG2; experiment: Antiproliferative activity against human HepG2 cells reduction in cell viability at 46.3 uM incubated for 48 hrs by methylene blue assay relative to control; format: functional
Summary of the method: (§3)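 MDA-MB-231, MCF-7, HepG2 and LNCaP cells were grown in DMEM; HCT-116 and LO-2 in RPMI-1640; all with 10% FBS at 37 °C, 5% CO2. Cells seeded at 1.5 × 10^5 cells/mL and incubated overnight (~12 h), then exposed to 6.2–30.9 μM or 23.1–185.0 μM (final DMSO <0.1%) for 48 h. Read by methylene blue staining; viability = Abs treated/Abs untreated × 100%, triplicate.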

[4] = system: RAW264.7; experiment: Antiinflammatory activity in mouse RAW264.7 cells assessed as inhibition of LPS-induced NO production measured after 24 hrs by griess reagent based assay; format: functional, cell-based; summary of the method: as §1
[5] = system: LNCaP; experiment: Antiproliferative activity against human LNCAP cells assessed as reduction in cell viability at 46.3 uM incubated for 48 hrs by methylene blue assay relative to control; format: functional; summary of the method: as §3
[6] = system: RAW264.7; experiment: Antiinflammatory activity in mouse RAW264.7 cells assessed as reduction in LPS-induced IL6 production preincubated with LPS for 24 hrs followed by compound addition and measured after 24 hrs by ELISA; format: functional, cell-based; summary of the method: as §1
[7] = system: L02; experiment: Cytotoxicity against human LO2 cells assessed as reduction in cell viability at 23.1 to 185 uM incubated for 48 hrs by methylene blue assay; format: cell-based; conditions: l02, 48 h; summary of the method: as §3
[8] = system: MDA-MB-231; experiment: Induction of mitochondrial membrane potential loss in human MDA-MB-231 cells incubated for 48 hrs by JC1 staining based flow cytometric analysis; format: functional, cell-based
Summary of the method: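 MDA-MB-231 cells in DMEM/10% FBS exposed 48 h to 0, 8.6, 12.4 or 17.3 μM. Harvested cells stained with JC-1 for 15 min in the dark, then analysed by flow cytometry. Excitation 488 nm; green emission read at 525 nm, red at 590 nm. Output given as percent green-to-red fluorescence intensity ratio. Triplicate, mean ± SD.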

[9] = system: MDA-MB-231; experiment: Antiproliferative activity against human MDA-MB-231 cells assessed as viable cells at 40 uM incubated for 48 hrs by trypan blue dye exclusion test relative to control; format: functional; conditions: MDA-MB-231, 48 h, read-out: Activity
[10] = system: MDA-MB-231; experiment: Induction of cell cycle arrest in human MDA-MB-231 cells assessed as increase in accumulation of cells at G0/G1 phase incubated for 48 hrs by PI/RNase staining based flow cytometric analysis; format: functional
Summary of the method: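 Cells grown 24 h in DMEM/10% FBS at 37 °C, 5% CO2, then exposed 48 h to 8.6, 12.4 or 17.3 μM. Pelleted, fixed in 75% ethanol at −20 °C overnight, stained with PI-containing RNase 15 min in the dark at ambient temperature. About 10 000 cells per well analysed by flow cytometry. Triplicate, mean ± SD.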

[11] = Cytotoxicity against mouse RAW264.7 cells assessed as reduction in cell viability incubated for 24 hrs by MTT assay; format: cell-based; conditions: read-out: MNCC
Summary of the method: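 MTT viability assay: RAW 264.7 cells seeded at 2.5 × 10^4 cells/well, cultured 12 h, then given five concentrations from serial dilution (up to 6.2 or 9.2 μM; final DMSO <1%) for 24 h. Viability was calculated relative to untreated blank control; n = 3, mean ± SD.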

[12] = system: MDA-MB-231; experiment: Antiproliferative activity against human MDA-MB-231 cells assessed as reduction in cell viability at 46.3 uM incubated for 48 hrs by methylene blue assay; format: functional; summary of the method: as §3
[13] = system: MDA-MB-231; experiment: Induction of apoptosis in human MDA-MB-231 cells assessed as increase in nuclear chromatin condensation incubated for 48 hrs by Hoechst 33258 staining based fluorescence microscopic method; format: functional, cell-based
Summary of the method: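 MDA-MB-231 cells were grown 24 h and treated with 8.6, 12.4 or 17.3 μM for 48 h. They were then fixed 10 min, washed three times in PBS and stained 5 min with Hoechst 33258. Nuclear condensation was imaged by fluorescence microscopy (excitation 350 nm, emission 460 nm).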

[14] = system: MCF7; experiment: Antiproliferative activity against human MCF7 cells assessed as cell viability at 188.7 uM incubated for 48 hrs by methylene blue assay relative to control; format: functional; conditions: MCF7, 48 h, read-out: Activity
[15] = system: RAW264.7; experiment: Antiinflammatory activity in mouse RAW264.7 cells assessed as reduction in LPS-induced TNFalpha production preincubated with LPS for 24 hrs followed by compound addition and measured after 24 hrs by ELISA; format: functional, cell-based; summary of the method: as §1
[16] = system: HCT-116; experiment: Antiproliferative activity against human HCT116 cells assessed as reduction in cell viability at 46.3 uM incubated for 48 hrs by methylene blue assay relative to control; format: functional; summary of the method: as §3
[17] = system: RAW264.7; experiment: Antiinflammatory activity against LPS-activated mouse RAW264.7 cells assessed as reduction in TNFalpha mRNA expression preincubated with LPS for 24 hrs followed by compound addition and measured after 24 hrs by qRT-PCR analysis; format: functional, cell-based; summary of the method: as §2
[18] = system: MCF7; experiment: Antiproliferative activity against human MCF7 cells assessed as reduction in cell viability at 46.3 uM incubated for 48 hrs by methylene blue assay relative to control; format: functional; summary of the method: as §3
[19] = system: RAW264.7; experiment: Inhibition of nitric oxide production in mouse RAW264.7 cells measured after 24 hrs by griess reagent based assay; format: functional, cell-based

Compound	inhibition [1]	Activity [2]	Activity [3]	inhibition [4]	Activity [5]	Activity [6]	Activity [7]	Activity [8]	viability at 40 µM [9]	Activity [10]	MNTC at 24 h [11]	Activity [12]	Activity [13]	viability at 188.7 µM [14]	Activity [15]	Activity [16]	Activity [17]	Activity [18]	inhibition [19]
C[C@@H]1C[C@H]2[C@@H]3CCC4=CC(=O)C=C[C@]4(C)[C@@]3(F)[C@@H](O)C[C@]2(C)[C@@]1(O)C(=O)CO	Active	–	–	–	–	–	–	–	–	–	–	–	–	–	–	–	–	–	–
O=c1cc(-c2ccc(O)cc2)oc2cc(O)cc(O)c12 [APIGENIN]	–	Dose-dependent effect	<=50%	Dose-dependent effect	<=50%	Dose-dependent effect	Non-Toxic	Active	45%	Active	9.2 µM	<=50%	Dose-dependent effect	20%	Dose-dependent effect	<=50%	Dose-dependent effect	<=50%	Dose-dependent effect
